What is called IC50 is the concentration at which inhibition is half-maximal. The low end stands for greater potency in that assay, the high end for weaker potency in that assay. For orientation: LD50 means the dose expected to kill half of the subjects tested. Usually T/C stands for the ratio of treated to control.

Where “and” joins values, the source holds several entries; their conditions need not be identical. Equal values may be shown once.

This note sets out measurements from ChEMBL document CHEMBL1125294, “Chromophore-modified antineoplastic imidazoacridinones. Synthesis and activity against murine leukemias” (J Med Chem, 1992).

Data set [1] has as its system Mus musculus. The data set can be described thus: Antineoplastic activity was evaluated in vivo against murine leukemia P388 (i.p./i.p.; days 1-5) and optimum dose was reported. It is filed as functional. The method, boiled down:
(§1)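 BDF1 mice given 10^6 P388 lymphocytic leukemia cells ip on day 0, then treated ip on days 1-5 following NCI protocols. Full dose-response runs spanned ineffective to clearly toxic doses. Mean survival time was taken per group of eight mice and expressed as % T/C. The optimal dose is the one giving the highest T/C.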

The subject of the next data set is L1210. The data set can be described thus: In vitro inhibitory activity against murine L1210 leukemia. It is filed as functional, cell-based. The conditions noted are these: Mus musculus. Put shortly:
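Mouse L1210 leukemia cells were grown in RPMI 1640 with 5% fetal calf serum, penicillin and streptomycin, at 37 °C in 5% CO2. Cells were seeded at 5×10^4 cells/mL and exposed to four concentrations of compound dissolved in 50% ethanol.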

Data set [2] concerns Mus musculus. Nature of the data set: Antineoplastic activity was evaluated in vivo against murine leukemia P388 (i.p./i.p.; days 1-5) and optimum dose was reported;120. It is filed as functional. Put shortly:
as §1

Data set [3] can be described thus: Toxicity in CDF1 male mice following a single intraperitoneal administration. It is filed as organism-based. The conditions noted are these: CDF1, mouse, in vivo, ip. The method, boiled down: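 Acute toxicity after one ip dose in male CDF1 mice. The read-out is the LD50, given as preliminary estimates that are either a dose range or a bound in mg/kg.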
For data set [4], the system named is Mus musculus. The data set can be described thus: In vivo % T/C activity was measured against P388 leukemia;250. It is filed as functional. Put shortly:
as §1

Data set [5] deals with Mus musculus. The data set can be described thus: In vivo % T/C activity was measured against P388 leukemia; 210. It is filed as functional. Put shortly:
as §1

Data set [6] concerns Mus musculus. The data set can be described thus: In vivo % T/C activity was measured against P388 leukemia; 290. It is filed as functional. The method, boiled down: as §1
The test system of data set [7] is Mus musculus. The data set can be described thus: In vivo % T/C activity was measured against P388 leukemia; 155. It is filed as functional. Put shortly: as §1
The subject of data set [8] is Mus musculus. Nature of the data set: In vivo % T/C activity was measured against P388 leukemia. It is filed as functional. The method, boiled down:
as §1

For `CCN(CC)CCCNc1ccc2ncn3c4ccc(OC)cc4c(=O)c1c23`, the Optimal dose with Mus musculus [1] turned out to be 150 mg kg-1 injection-1. For the same molecule, in the data set on L1210, the IC50 is 1.1 µg/mL and 2.5 µM.

Take `COc1ccc2c(c1)c(=O)c1c(NCCCN(C)C)ccc3nc(C)n2c31`: the Optimal dose with Mus musculus [1] stood at 150 mg kg-1 injection-1. Besides, in the data set with L1210, the IC50 was 1.4 µg/mL and 3.2 µM.

As for `CCN(CC)CCCNc1ccc2ncn3c4ccc(O)cc4c(=O)c1c23`, in the data set on Mus musculus [1], the Optimal dose is reported as 25 mg kg-1 injection-1. In the data set with L1210, the IC50 was 0.08 µg/mL and 180 nM.

In the data set with Mus musculus [2], `CCN(CC)CCNc1ccc2nc(C)n3c4ccc(OC)cc4c(=O)c1c23` showed an Optimal dose of 150 mg kg-1 injection-1. Besides, the IC50 in the data set with L1210 is 0.7 µg/mL and 1.55 µM.

In turn, `Cc1nc2ccc(NCCN(C)C)c3c(=O)c4cc(O)ccc4n1c23` gave an Optimal dose in the data set with Mus musculus [1] of 12.5 mg kg-1 injection-1. Further, in data set [3], the LD50 worked out at 250 mg/kg. For the same molecule, the IC50 in the data set on L1210 is 0.06 µg/mL and 135 nM. In the data set on Mus musculus [4], this molecule registered a T/C of 200%.

For `CN(C)CCNc1ccc2ncn3c4ccc(O)cc4c(=O)c1c23`, the Optimal dose with Mus musculus [1] is listed as 12.5 mg kg-1 injection-1. Moreover, in the data set with L1210, the IC50 is 0.02 µg/mL and 48 nM. In the data set with Mus musculus [5], this molecule yielded a T/C of 210%.

The molecule `COc1ccc2c(c1)c(=O)c1c(NCCCN(C)C)ccc3ncn2c31` displayed an Optimal dose in the data set with Mus musculus [1] of 150 mg kg-1 injection-1. For the same molecule, in the data set on L1210, the IC50 was 3.5 µg/mL and 8.2 µM.

`CCN(CC)CCNc1ccc2ncn3c4ccc(OC)cc4c(=O)c1c23` had an Optimal dose in the data set with Mus musculus [1] of 100 mg kg-1 injection-1. Also, the LD50 in [3] turned out to be 500 mg/kg. Besides, in the data set on L1210, the IC50 was 0.78 µg/mL and 1.8 µM.

Molecule `CN(C)CCCNc1ccc2ncn3c4ccc(O)cc4c(=O)c1c23` returned an Optimal dose in the data set with Mus musculus [1] of 5 mg kg-1 injection-1. Also, the IC50 in the data set with L1210 is 0.014 µg/mL and 34 nM.

Turning to `Cc1nc2ccc(NCCCN(C)C)c3c(=O)c4cc(O)ccc4n1c23`, the Optimal dose in the data set with Mus musculus [1] is reported as 100 mg kg-1 injection-1. Further, the IC50 in the data set with L1210 was 0.1 µg/mL and 230 nM.

The molecule `CCN(CC)CCNc1ccc2nc(C)n3c4ccc(O)cc4c(=O)c1c23` came in with an Optimal dose in the data set with Mus musculus [1] of 75 mg kg-1 injection-1. In data set [3], this molecule yielded an LD50 of 500 mg/kg. The T/C with Mus musculus [6] came out at 280%. For the same molecule, in the data set on L1210, the half-inhibitory concentration (IC50) is 0.11 µg/mL and 250 nM.

In turn, `CCN(CC)CCCNc1ccc2nc(C)n3c4ccc(OC)cc4c(=O)c1c23` gave an Optimal dose in the data set with Mus musculus [1] of 150 mg kg-1 injection-1. For the same molecule, the IC50 with L1210 is 0.7 µg/mL and 1.4 µM.

Regarding `COc1ccc2c(c1)c(=O)c1c(NCCN(C)C)ccc3ncn2c31`, in the data set on Mus musculus [1], the Optimal dose came out at 100 mg kg-1 injection-1. In addition, the IC50 in the data set on L1210 is 0.65 µg/mL and 1.65 µM.

On to `CCN(CC)CCCNc1ccc2nc(C)n3c4ccc(O)cc4c(=O)c1c23`, for which, in the data set on Mus musculus [1], the Optimal dose is 25 mg kg-1 injection-1. For the same molecule, in the data set with L1210, the IC50 is 0.4 µg/mL and 890 nM. The T/C in the data set on Mus musculus [7] was 150%.

Molecule `COc1ccc2c(c1)c(=O)c1c(NCCN(C)C)ccc3nc(C)n2c31` displayed an Optimal dose in the data set with Mus musculus [1] of 150 mg kg-1 injection-1. The IC50 with L1210 is 0.34 µg/mL and 770 nM.

Take `O=C1c2ccccc2C(=O)c2c(NCCNCCO)ccc(NCCNCCO)c21` [AMETANTRONE]: the Optimal dose with Mus musculus [1] turned out to be 12.5 mg kg-1 injection-1. Besides, the T/C in the data set with Mus musculus [8] worked out at 300%. Further, the IC50 with L1210 was 1.77 µg/mL and 3.65 µM.

Take `CCN(CC)CCNc1ccc2ncn3c4ccc(O)cc4c(=O)c1c23` [C-1311]: the Optimal dose in the data set with Mus musculus [1] is on record as 5 mg kg-1 injection-1. This molecule gave a median lethal dose (LD50) in [3] of over 200 mg/kg. The IC50 with L1210 is 0.013 µg/mL and 31 nM.
